{"data": "Published values of several laboratories", "effect on": "metabolic stability", "host": "mouse", "sample": "liver microsomes", "note": "Compare with care: the assays were run in different laboratories."}
{"SMILES": "CC1(C(F)F)NC(=O)N(c2ccc(F)c(C(F)(F)F)c2)C1=O (stereo not shown)", "microsomal CLint [µL/min/mg]": "< 7"}
{"SMILES": "CC(C)n1ncc2c(C(=O)NCC3(F)CNC3)cc(C3CC3)nc21", "microsomal CLint [µL/min/mg]": 19.8}
{"SMILES": "CC1(C(F)(F)F)NC(=O)N(c2ccc(F)c(C(F)(F)F)c2)C1=O (stereo not shown)", "microsomal CLint [µL/min/mg]": "< 7"}
{"SMILES": "CC(C)c1cc(C(=O)NCCN)c2cnn(C(C)C)c2n1", "microsomal CLint [µL/min/mg]": "< 9.6"}
{"SMILES": "CCN(CC)CCCOc1ccc2c(=O)c3c([nH]c2c1)CCCC3", "tested at": "1 µM", "pH": "pH 7.4", "microsomal CLint [µL/min/mg]": 7.94}
{"SMILES": "CC1(C)NC(=O)N(c2ccc(F)c(OC(F)(F)F)c2)C1=O", "microsomal CLint [µL/min/mg]": "< 7"}
{"SMILES": "CCCCCCCCCCCCCCCC(=O)NCCOC(=O)C[C@@H](CN)CC(C)C", "tested at": "1 µM", "pH": "pH 7.4", "microsomal CLint [µL/min/mg]": 14.6}
{"SMILES": "O=c1c2ccc(Oc3ccc(OC(F)(F)F)cc3)cc2[nH]c2cc(Cl)c(F)cc12", "tested at": "1 µM", "pH": "pH 7.4", "microsomal CLint [µL/min/mg]": 1.84}
{"SMILES": "COc1ccc(Cn2cc(CO[C@@H]3O[C@H]4[C@H](OC[C@H]4O)[C@H]3O)nn2)cc1", "microsomal CLint [µL/min/mg]": "< 14.4"}
{"SMILES": "O=c1c2c([nH]c3cc(OC(F)(F)F)ccc13)CCCC2", "tested at": "1 µM", "pH": "pH 7.4", "microsomal CLint [µL/min/mg]": 139}
{"SMILES": "CC1(C)NC(=O)N(c2cc(C(F)(F)F)c(F)cc2C#N)C1=O", "microsomal CLint [µL/min/mg]": "< 7"}
{"SMILES": "CC(C)(C)OC(=O)N1CCC(Oc2ccc3c(=O)c4c(F)cc(Cl)cc4[nH]c3c2)CC1", "tested at": "1 µM", "pH": "pH 7.4", "microsomal CLint [µL/min/mg]": 12.5}
{"SMILES": "CC1(C)NC(=O)N(c2ccc(F)c(Br)c2)C1=O", "microsomal CLint [µL/min/mg]": 8}
{"SMILES": "CNCCNC(=O)c1cc(C(C)C)nc2c1cnn2C(C)C", "microsomal CLint [µL/min/mg]": 175}
{"SMILES": "Cc1[nH]c(C)c(S(=O)(=O)Nc2ccc(C(F)(F)F)c(Cl)c2)c1C(=O)N1CCC(F)(F)C1", "microsomal CLint [µL/min/mg]": 59}
{"SMILES": "O=c1c2c([nH]c3c(Oc4ccc(OC(F)(F)F)cc4)cccc13)CCCC2", "tested at": "1 µM", "pH": "pH 7.4", "microsomal CLint [µL/min/mg]": 8.33}
{"SMILES": "Cc1cc(N2C(=O)NC(C)(C)C2=O)cc(C(F)(F)F)n1", "microsomal CLint [µL/min/mg]": 19}
{"SMILES": "CC(C)n1ncc2c(C(=O)NCC(C)(C)N(C)C)cc(C3CC3)nc21", "microsomal CLint [µL/min/mg]": 30.4}
{"SMILES": "Cc1[nH]c(C)c(S(=O)(=O)Nc2ccc(C(F)(F)F)c(Cl)c2)c1C(=O)N(C)C", "microsomal CLint [µL/min/mg]": 179}
